Experimental data: ChEMBL document CHEMBL5038571, “Design and Synthesis of EZH2-Based PROTACs to Degrade the PRC2 Complex for Targeting the Noncatalytic Activity of EZH2” (J Med Chem, 2021)
Activity calls are given as the source filed them. The calls are words filed in the database; no cut-off is given here.

Experiments:
[1] = target: T1, Protein cereblon/Histone-lysine N-methyltransferase EZH2 (Homo sapiens) (UniProt Q15910+Q96SW2); test: PROTAC activity at CRBN E3 ligase/EZH2 in PRC2 complex in human WSUDLCL2 cells assessed as reduction in SUZ12 level at 2.5 uM measured after 48 hrs by Western blot analysis; assay type: cell-based
T1 sequence (Q15910 whole entry, looked up): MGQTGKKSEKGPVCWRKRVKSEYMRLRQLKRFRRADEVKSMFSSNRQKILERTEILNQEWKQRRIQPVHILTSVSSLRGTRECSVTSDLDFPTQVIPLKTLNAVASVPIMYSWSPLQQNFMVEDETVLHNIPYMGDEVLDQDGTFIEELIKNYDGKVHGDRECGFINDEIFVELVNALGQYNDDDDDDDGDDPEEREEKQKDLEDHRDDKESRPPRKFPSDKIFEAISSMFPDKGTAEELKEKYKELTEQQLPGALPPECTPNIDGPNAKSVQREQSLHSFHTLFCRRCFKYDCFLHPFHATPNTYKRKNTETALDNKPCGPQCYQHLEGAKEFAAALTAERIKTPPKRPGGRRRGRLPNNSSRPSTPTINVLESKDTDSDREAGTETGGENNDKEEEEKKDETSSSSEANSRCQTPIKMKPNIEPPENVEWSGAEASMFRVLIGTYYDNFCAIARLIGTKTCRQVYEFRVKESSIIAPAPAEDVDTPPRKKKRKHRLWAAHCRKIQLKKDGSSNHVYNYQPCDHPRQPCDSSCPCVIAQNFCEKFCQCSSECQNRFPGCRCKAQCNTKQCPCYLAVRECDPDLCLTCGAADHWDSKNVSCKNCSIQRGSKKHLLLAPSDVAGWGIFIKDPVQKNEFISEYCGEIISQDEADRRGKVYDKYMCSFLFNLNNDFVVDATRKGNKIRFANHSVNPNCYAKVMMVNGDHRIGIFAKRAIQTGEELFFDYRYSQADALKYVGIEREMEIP
T1 sequence (Q96SW2 whole entry, looked up): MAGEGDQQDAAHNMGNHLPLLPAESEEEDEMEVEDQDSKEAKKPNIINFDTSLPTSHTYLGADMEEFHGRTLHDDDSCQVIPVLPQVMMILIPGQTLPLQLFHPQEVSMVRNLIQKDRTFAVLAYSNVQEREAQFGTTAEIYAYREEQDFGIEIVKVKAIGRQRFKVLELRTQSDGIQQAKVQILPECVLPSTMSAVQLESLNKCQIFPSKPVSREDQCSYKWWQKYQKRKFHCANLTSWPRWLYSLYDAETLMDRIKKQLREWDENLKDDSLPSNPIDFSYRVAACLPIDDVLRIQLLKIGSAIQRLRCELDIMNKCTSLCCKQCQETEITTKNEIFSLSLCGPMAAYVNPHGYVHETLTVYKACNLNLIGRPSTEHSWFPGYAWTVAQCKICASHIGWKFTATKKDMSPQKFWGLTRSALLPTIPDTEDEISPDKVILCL
Summary of the method: (§1)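 WSU-DLCL-2 cells exposed 48 h to PROTAC or control analogues at 2.5 μM, with thalidomide and EPZ6438 at 10 μM; PRC2 subunit levels then read by western blot.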

[2] = target: T1, Protein cereblon/Histone-lysine N-methyltransferase EZH2 (Homo sapiens); test: PROTAC activity at CRBN E3 ligase/EZH2 in PRC2 complex in human WSUDLCL2 cells assessed as reduction in EZH2 level at 2.5 uM measured after 48 hrs by Western blot analysis; assay type: cell-based; summary of the method: as §1
NCI-H1299 [3] = test: Antiproliferative activity against EZH2-knockdown human NCI-H1299 cells assessed as inhibition of cell growth at 10 uM treated for 9 days by optical microscopic analysis; assay type: functional, cell-based; conditions: time 9.0 day
Summary of the method: (§2)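 Cells seeded at 5 × 10³ per well, grown 24 h, then exposed to compound at 10 μM for 9 days with medium refreshed. Cells were photographed and counted on days 1, 3, 5, 7 and 9. For lines 1-2, EZH2-targeting or control shRNA was induced in the cells. Mean SD of three independent experiments; t-test against control.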

[4] = target: Histone-lysine N-methyltransferase EZH2 (Homo sapiens, UniProt Q15910); assay type: cell-based, Sf9
Sequence of Histone-lysine N-methyltransferase EZH2 (Q15910 whole entry): as the sequence (Q15910 whole entry, looked up) above

A549 [5] = test: Antiproliferative activity against EZH2-knockdown human A549 cells assessed as inhibition of cell growth at 10 uM treated for 9 days by optical microscopic analysis; assay type: functional, cell-based; conditions: time 9.0 day; summary of the method: as §2
[6] = target: T1, Protein cereblon/Histone-lysine N-methyltransferase EZH2 (Homo sapiens); test: PROTAC activity at CRBN E3 ligase/EZH2 in PRC2 complex in human WSUDLCL2 cells assessed as reduction in RbAp48 level at 2.5 uM measured after 48 hrs by Western blot analysis; assay type: cell-based; summary of the method: as §1
[7] = target: T1, Protein cereblon/Histone-lysine N-methyltransferase EZH2 (Homo sapiens); test: PROTAC activity at CRBN E3 ligase/EZH2 in PRC2 complex in human WSUDLCL2 cells assessed as reduction in EED level at 2.5 uM measured after 48 hrs by Western blot analysis; assay type: cell-based; summary of the method: as §1
[8] = target: T1, Protein cereblon/Histone-lysine N-methyltransferase EZH2 (Homo sapiens); test: PROTAC activity at CRBN E3 ligase/EZH2 in PRC2 complex in human WSUDLCL2 cells assessed as reduction in H3K27me3 level incubated for 72 hrs by Western blot analysis; assay type: cell-based; conditions: dose 0-10 µM
[9] = target: T1, Protein cereblon/Histone-lysine N-methyltransferase EZH2 (Homo sapiens); test: PROTAC activity at CRBN E3 ligase/EZH2 in PRC2 complex in human WSUDLCL2 cells assessed as induction of SUZ12 degradation at up to 10 uM incubated for 72 hrs by Western blot analysis; assay type: cell-based; conditions: dose microM <=10, time 72.0 hrs
[10] = target: T1, Protein cereblon/Histone-lysine N-methyltransferase EZH2 (Homo sapiens); test: PROTAC activity at CRBN E3 ligase/EZH2 in PRC2 complex in human WSUDLCL2 cells assessed as reduction in H3K27me3 level at 1 uM incubated for 48 hrs by Western blot analysis; assay type: cell-based
Summary of the method: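 WSU-DLCL-2 cells treated 48 h (1 μM for the single-concentration screen), lysed; SDS-PAGE, nitrocellulose transfer, 5% milk block, primary antibody 4 °C overnight, chemiluminescence. Bands quantified by densitometry, normalized to GAPDH, expressed relative to DMSO-treated cells; mean ± SD of three independent experiments, t-test.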

[11] = target: T1, Protein cereblon/Histone-lysine N-methyltransferase EZH2 (Homo sapiens); test: PROTAC activity at CRBN E3 ligase/EZH2 in PRC2 complex in human WSUDLCL2 cells assessed as induction of EED degradation at up to 10 uM incubated for 72 hrs by Western blot analysis; assay type: cell-based; conditions: dose microM <=10, time 72.0 hrs
[12] = target: T1, Protein cereblon/Histone-lysine N-methyltransferase EZH2 (Homo sapiens); test: PROTAC activity at CRBN E3 ligase/EZH2 in PRC2 complex in human WSUDLCL2 cells assessed as induction of EZH2 degradation incubated for 72 hrs by Western blot analysis; assay type: cell-based; conditions: dose 0-10 µM
A549 [13] = test: Downregulation of […] mRNA expression in human A549 cells at 10 uM incubated for 48 hrs by qRT-PCR analysis; assay type: functional, cell-based
Summary of the method: (§3)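 Cells treated 48 h. Total RNA extracted with Trizol, reverse-transcribed, and SYBR RT-qPCR run: 95 °C 30 s, then 40 cycles of 95 °C 6 s and 60 °C 20 s. mRNA normalized to the DMSO-treated group. Mean SD of three independent experiments, t-test versus DMSO.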

A549 [14] = test: Downregulation of ARL6IP mRNA expression in human A549 cells at 10 uM incubated for 48 hrs by qRT-PCR analysis; assay type: functional, cell-based; summary of the method: as §3
NCI-H1299 [15] = test: Downregulation of CENPK mRNA expression in human NCI-H1299 cells at 10 uM incubated for 48 hrs by qRT-PCR analysis; assay type: functional, cell-based; summary of the method: as §3
MDA-MB-468 [16] = test: Downregulation of CENPK mRNA expression in human MDA-MB-468 cells at 10 uM incubated for 48 hrs by qRT-PCR analysis; assay type: functional, cell-based; summary of the method: as §3
MDA-MB-468 [17] = test: Downregulation of ARL6IP mRNA expression in human MDA-MB-468 cells at 10 uM incubated for 48 hrs by qRT-PCR analysis; assay type: functional, cell-based; summary of the method: as §3
MDA-MB-468 [18] = test: Downregulation of […] mRNA expression in human MDA-MB-468 cells at 10 uM incubated for 48 hrs by qRT-PCR analysis; assay type: functional, cell-based; summary of the method: as §3
A549 [19] = test: Downregulation of CENPK mRNA expression in human A549 cells at 10 uM incubated for 48 hrs by qRT-PCR analysis; assay type: functional, cell-based; summary of the method: as §3
MDA-MB-468 [20] = test: Downregulation of CEP76 mRNA expression in human MDA-MB-468 cells at 10 uM incubated for 48 hrs by qRT-PCR analysis; assay type: functional, cell-based; summary of the method: as §3
NCI-H1299 [21] = test: Downregulation of CEP76 mRNA expression in human NCI-H1299 cells at 10 uM incubated for 48 hrs by qRT-PCR analysis; assay type: functional, cell-based; summary of the method: as §3
NCI-H1299 [22] = test: Downregulation of CHEK1 mRNA expression in human NCI-H1299 cells at 10 uM incubated for 48 hrs by qRT-PCR analysis; assay type: functional, cell-based; summary of the method: as §3
NCI-H1299 [23] = test: Downregulation of ARL6IP mRNA expression in human NCI-H1299 cells at 10 uM incubated for 48 hrs by qRT-PCR analysis; assay type: functional, cell-based; summary of the method: as §3
A549 [24] = test: Downregulation of CEP76 mRNA expression in human A549 cells at 10 uM incubated for 48 hrs by qRT-PCR analysis; assay type: functional, cell-based; summary of the method: as §3
WSUDLCL2 = test: Antiproliferative activity against human WSUDLCL2 cells harboring EZH2-Y641F mutant assessed as inhibition of cell growth at 10 uM incubated for 9 days by optical microscopic analysis; assay type: functional, cell-based; conditions: time 9.0 day
Summary of the method: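 WSU-DLCL-2 cells seeded at 5 × 10³ per well, incubated 24 h, then exposed to 10 μM compound for 9 days with medium refreshed. Cells photographed and counted on days 1, 3, 5, 7 and 9. Mean SD of three independent experiments, t-test versus DMSO.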

NCI-H1299 [25] = test: Downregulation of TACC3 mRNA expression in human NCI-H1299 cells at 10 uM incubated for 48 hrs by qRT-PCR analysis; assay type: functional, cell-based; summary of the method: as §3
NCI-H1299 [26] = test: Antiproliferative activity against human NCI-H1299 cells harboring SWI/SNF mutant assessed as inhibition of cell growth at 10 uM treated for 9 days by optical microscopic analysis; assay type: functional, cell-based; conditions: time 9.0 day; summary of the method: as §2
A549 [27] = test: Downregulation of TACC3 mRNA expression in human A549 cells at 10 uM incubated for 48 hrs by qRT-PCR analysis; assay type: functional, cell-based; summary of the method: as §3
MDA-MB-468 [28] = test: Downregulation of CHEK1 mRNA expression in human MDA-MB-468 cells at 10 uM incubated for 48 hrs by qRT-PCR analysis; assay type: functional, cell-based; summary of the method: as §3
A549 [29] = test: Antiproliferative activity against human A549 cells harboring SWI/SNF mutant assessed as inhibition of cell growth at 10 uM treated for 9 days by optical microscopic analysis; assay type: functional, cell-based; conditions: time 9.0 day; summary of the method: as §2
MDA-MB-468 [30] = test: Downregulation of TACC3 mRNA expression in human MDA-MB-468 cells at 10 uM incubated for 48 hrs by qRT-PCR analysis; assay type: functional, cell-based; summary of the method: as §3
A549 [31] = test: Downregulation of CHEK1 mRNA expression in human A549 cells at 10 uM incubated for 48 hrs by qRT-PCR analysis; assay type: functional, cell-based; summary of the method: as §3
NCI-H1299 [32] = test: Downregulation of […] mRNA expression in human NCI-H1299 cells at 10 uM incubated for 48 hrs by qRT-PCR analysis; assay type: functional, cell-based; summary of the method: as §3
[33] = target: T1, Protein cereblon/Histone-lysine N-methyltransferase EZH2 (Homo sapiens); test: PROTAC activity at CRBN E3 ligase/EZH2 in PRC2 complex in human WSUDLCL2 cells assessed as reduction in H3K27me3 level at up to 10 uM incubated for 72 hrs by Western blot analysis; assay type: cell-based; conditions: dose microM <=10, time 72.0 hrs
[34] = target: T1, Protein cereblon/Histone-lysine N-methyltransferase EZH2 (Homo sapiens); test: PROTAC activity at CRBN E3 ligase/EZH2 in PRC2 complex in human WSUDLCL2 cells assessed as induction of EZH2 degradation at up to 10 uM incubated for 72 hrs by Western blot analysis; assay type: cell-based; conditions: dose microM <=10, time 72.0 hrs

Row | Activity [1] | Activity [2] | IC50 [4] | Activity [6] | Activity [7] | Activity [9] | Activity [11] | SMILES | Activity (A549 [13]) | Activity (A549 [14]) | Activity (NCI-H1299 [15]) | Activity (MDA-MB-468 [16]) | Activity (MDA-MB-468 [17]) | Activity (MDA-MB-468 [18]) | Activity (A549 [19]) | Activity (MDA-MB-468 [20]) | Activity (NCI-H1299 [21]) | Activity (NCI-H1299 [22]) | Activity (NCI-H1299 [23]) | Activity (A549 [24]) | Activity (WSUDLCL2) | other results
1 | inactive | inactive | 1.93 nM | inactive | inactive |  |  | CCN(c1cc(-c2ccc(CN3CCN(CCCCCCCOc4cccc5c4C(=O)N(C4CCC(=O)N(C)C4=O)C5=O)CC3)cc2)cc(C(=O)NCc2c(C)cc(C)[nH]c2=O)c1C)C1CCOCC1 (stereo not drawn) |  |  |  |  |  |  |  |  |  |  |  |  |  | Activity (NCI-H1299 [3]): inactive; Activity (A549 [5]): inactive
2 | inactive | inactive | 23.3 nM | inactive | inactive |  |  | CCN(c1cc(-c2ccc(CN3CCN(CCCCCCCOc4cccc5c4C(=O)N(C4CCC(=O)NC4=O)C5=O)CC3)cc2)cc(C(=O)NCc2c(C)cc(C)n(C)c2=O)c1C)C1CCOCC1 (stereo not drawn) |  |  |  |  |  |  |  |  |  |  |  |  |  | 
3 |  |  | 61 nM |  |  | Active | Active | CC[C@H](C)n1cc(C)c2c(C(=O)NCc3c(C)cc(C)[nH]c3=O)cc(-c3ccc(N4CCN(CCCCCCCCCCCCOc5cccc6c5C(=O)N(C5CCC(=O)NC5=O)C6=O)CC4)nc3)cc21 (stereo partly drawn) |  |  |  |  |  |  |  |  |  |  |  |  |  | Activity [8]: Dose-Dependent Effect; Activity [10]: Active; Activity [12]: Dose-Dependent Effect
4 |  |  |  |  |  |  |  | CCN(c1cc(-c2ccc(CN3CCOCC3)cc2)cc(C(=O)NCc2c(C)cc(C)[nH]c2=O)c1C)C1CCOCC1 | inactive | inactive | inactive | inactive | inactive | inactive | inactive | inactive | inactive | inactive | inactive | inactive | Active | Activity (NCI-H1299 [25]): inactive; Activity (NCI-H1299 [26]): inactive; Activity (A549 [27]): inactive; Activity (MDA-MB-468 [28]): inactive; Activity (A549 [29]): inactive; Activity (MDA-MB-468 [30]): inactive; Activity (A549 [31]): inactive; Activity (NCI-H1299 [32]): inactive
5 |  |  |  |  |  | inactive | inactive | CC[C@H](C)n1cc(C)c2c(C(=O)NCc3c(C)cc(C)[nH]c3=O)cc(-c3ccc(N4CCNCC4)nc3)cc21 | inactive | inactive | inactive | inactive | inactive | inactive | inactive | inactive | inactive | inactive | inactive | inactive | Active | Activity [33]: Active; Activity [34]: inactive; Activity (NCI-H1299 [25]): inactive; Activity (NCI-H1299 [26]): inactive; Activity (A549 [27]): inactive; Activity (MDA-MB-468 [28]): inactive; Activity (MDA-MB-468 [30]): inactive; Activity (A549 [31]): inactive; Activity (NCI-H1299 [32]): inactive
